Source: PubChem (Broad Institute)
Only a selection was taken, and hits are over-represented in it overall.
A1 apoptosis 2: A1 inhibitors via caspase activation, primary screen, cell-based, luminescence, HTS, two replicates. MEF A1-2A-BIM cells, caspase-Glo luminescence, 3 h; percent of clofoctol response, DMSO zero. 24,000 tested, under 10 active. caspase activation, % (no concentration beside the values). AID 2465, 2010; in the data active = caspase activation above about 5.9%; inconclusive = no clear call, values can overlap the other calls; inactive = below about 2.2%
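Test system – A1-2A-BIM-expressing MEF cells · Input – 2500 cells/well · Medium – RPMI-1640 growth medium with 10% FBS · Compound dosing – 50 nL pinned compound · Timing – 3 h compound exposure at 37 °C · Technique – Caspase-Glo luminescence (DEVD substrate) · Evaluation – Caspase-3/7 activity from luminescence increase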
INS-1E ATP HTS: protection of INS-1E cells from cytokine death, primary screen, ATP luminescence, single point | INS-1E cytokine-induced death, 48 h; normalised: neutral wells 0, positive control 100 | protection from cytokine-induced ATP loss, % at 10 µM | 20,000 compounds, 0.1% hits;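 active = mean replicate protection from cytokine-induced ATP loss at least 50% and at least 75% of replicates each reaching 50%; inconclusive = meets only one of the two criteria, mean or replicate share; inactive = fails both the mean and replicate share criteria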
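Assay system – rat INS-1E insulinoma cell line · Quantity – 8000 cells per well · Buffer or medium – RPMI without phenol red, 5% FBS · Schedule – 48 h co-treatment, 10 min post-lysis read · Technique – luminescent ATP assay (CellTiter-Glo)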
T cruzi HTS: inhibitors of intracellular Trypanosoma cruzi, primary screen, cell-based, plate reader, single point, set 2; 22,000 compounds, 4.9% hits; activity score (inhibition), % at 5.01 µM; intracellular Trypanosoma cruzi in host cells; in the data active = activity score above about 55%; inconclusive = no clear call, values can overlap the other calls;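 note: parasites and compound incubated about four days before reading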
Of the large screens only hits and unclear results are named; the others gave an inactive call.

C[C@H]1CN([C@@H](C)CO)C(=O)Cc2cc(NC(=O)Cc3ccccc3)ccc2O[C@@H]1CN(C)Cc1ccccc1	none
C[C@@H]1CN([C@H](C)CO)C(=O)c2cccc(NC(=O)CCCCCC(=O)Nc3ccccc3N)c2O[C@@H]1CN(C)CC1CC1	none
C[C@H]1CN([C@@H](C)CO)C(=O)Cc2cc(NC(=O)Cc3cn(C)c4ccccc34)ccc2O[C@@H]1CN(C)Cc1ccc(Cl)c(Cl)c1	none (no result: INS-1E ATP HTS, T cruzi HTS)
C[C@@H]1CCCCO[C@@H](CN(C)Cc2ccc(Cl)c(Cl)c2)[C@@H](C)CN([C@H](C)CO)C(=O)c2cc(NS(=O)(=O)c3cccs3)ccc2O1	T cruzi HTS 68
COc1ccc(CN(C)C[C@H]2OCCCC[C@@H](C)Oc3ccc(NC(=O)Nc4c(C)noc4C)cc3C(=O)N([C@@H](C)CO)C[C@H]2C)cc1	none (no result: INS-1E ATP HTS, T cruzi HTS)
C[C@H]1CN([C@@H](C)CO)C(=O)c2cccc(NC(=O)c3nc4ccccc4s3)c2O[C@H]1CN(C)Cc1ccc(-c2ccccc2)cc1	none
C[C@H](CO)N1C[C@H](C)[C@H](CN(C)Cc2ccc(Cl)c(Cl)c2)Oc2ccc(NS(=O)(=O)c3ccc(F)cc3)cc2C1=O	none
COc1ccc([C@H]2C=C(C(=O)NCc3ccccc3)O[C@@H](OCc3ccc(CO)cc3)C2)cc1	none (no result: INS-1E ATP HTS, T cruzi HTS)
Cc1ccc(S(=O)(=O)N(C)C[C@H]2OCCCC[C@@H](C)Oc3ccc(NS(=O)(=O)c4ccc(Cl)cc4)cc3C(=O)N([C@H](C)CO)C[C@@H]2C)cc1	T cruzi HTS 64 (no result: A1 apoptosis 2)
COc1cccc(S(=O)(=O)N(C)C[C@@H]2Oc3ncc(-c4cc5ccccc5o4)cc3C(=O)N([C@H](C)CO)C[C@@H]2C)c1	none (no result: A1 apoptosis 2, INS-1E ATP HTS)
C[C@@H]1CN([C@@H](C)CO)C(=O)c2cccc(NC(=O)CCCCCC(=O)Nc3ccccc3N)c2O[C@H]1CN(C)CC1CC1	T cruzi HTS 60 (no result: A1 apoptosis 2)
C[C@@H]1CCCCO[C@@H](CN(C)Cc2ccc(C(=O)Nc3ccccc3N)cc2)[C@@H](C)CN([C@H](C)CO)C(=O)c2cc(NS(=O)(=O)c3ccccc3)ccc2O1	none
CNC[C@@H]1Oc2ncc(-c3cc4ccccc4o3)cc2C(=O)N([C@H](C)CO)C[C@@H]1C	T cruzi HTS 79 (no result: INS-1E ATP HTS)
C[C@@H]1CCCCO[C@@H](CN(C)S(=O)(=O)c2ccc(Cl)cc2)[C@@H](C)CN([C@H](C)CO)C(=O)c2cc(NS(=O)(=O)c3ccc(Cl)cc3)ccc2O1	T cruzi HTS 59
C[C@@H]1CN([C@@H](C)CO)C(=O)CCCn2cc(nn2)CO[C@H]1CN(C)Cc1ccc2c(c1)OCCN2C	none (no result: INS-1E ATP HTS, T cruzi HTS)
C[C@@H]1CN([C@H](C)CO)C(=O)Cc2cc(NS(=O)(=O)c3ccc(Cl)cc3)ccc2O[C@H]1CN(C)S(=O)(=O)c1ccc(F)cc1	none
COc1ccc(CN(C)C[C@H]2Oc3ccc(NC(=O)Cc4cn(C)c5ccccc45)cc3CC(=O)N([C@@H](C)CO)C[C@H]2C)cc1	none
COc1ccc(NC(=O)N(C)C[C@H]2Oc3ccc(NC(=O)Nc4cccc5ccccc45)cc3CC(=O)N([C@H](C)CO)C[C@H]2C)cc1	none (no result: A1 apoptosis 2)
C[C@H]1CN([C@@H](C)CO)C(=O)Cc2cc(NS(=O)(=O)c3ccccc3)ccc2O[C@H]1CN(C)C	none
COc1ccc(S(=O)(=O)N(C)C[C@@H]2OCCCC[C@@H](C)Oc3ccc(NS(=O)(=O)c4ccc(Cl)cc4)cc3C(=O)N([C@H](C)CO)C[C@@H]2C)cc1	none
C[C@@H]1CCCCO[C@H](CN(C)C(=O)Nc2ccc(C(F)(F)F)cc2)[C@@H](C)CN([C@H](C)CO)C(=O)c2cc(NC(=O)Nc3ccc4c(c3)OCO4)ccc2O1	T cruzi HTS 59 (no result: A1 apoptosis 2)
C[C@@H]1CN([C@@H](C)CO)C(=O)c2cccc(NS(=O)(=O)c3ccc(Cl)cc3)c2O[C@@H]1CN(C)Cc1ccc(C(=O)O)cc1	none
O=C(CCCCCCC(=O)N/N=C/c1ccc(OCCO)cc1)NO	INS-1E ATP HTS 116 (no result: A1 apoptosis 2)
CCCN(C)C[C@H]1OCCCC[C@H](C)Oc2ccc(NS(=O)(=O)c3ccc(OC)cc3)cc2C(=O)N([C@H](C)CO)C[C@H]1C	none (no result: INS-1E ATP HTS, T cruzi HTS)
CCCC(O)C#Cc1cnc2c(c1)C(=O)N([C@H](C)CO)C[C@H](C)[C@H](CN(C)S(=O)(=O)c1cccs1)O2 (stereo partly drawn)	none (no result: INS-1E ATP HTS)
C[C@@H]1CN([C@@H](C)CO)C(=O)Cc2cc(NC(=O)Nc3ccc(F)cc3)ccc2O[C@@H]1CN(C)Cc1ccc(Cl)c(Cl)c1	T cruzi HTS 67
CC(C)NC(=O)N(C)C[C@H]1OCCCC[C@H](C)Oc2ccc(N(C)C)cc2C(=O)N([C@@H](C)CO)C[C@@H]1C	none (no result: INS-1E ATP HTS, T cruzi HTS)
C[C@H]1CN([C@@H](C)CO)C(=O)Cc2cc(NC(=O)Cc3cn(C)c4ccccc34)ccc2O[C@@H]1CN(C)Cc1ccc(Oc2ccccc2)cc1	none (no result: A1 apoptosis 2)
COc1ccc(S(=O)(=O)N(C)C[C@@H]2OCCCC[C@@H](C)Oc3ccc(NC(=O)CCCCCC(=O)Nc4ccccc4N)cc3C(=O)N([C@H](C)CO)C[C@@H]2C)cc1	none
C[C@H](CO)N1C[C@H](C)[C@H](CN(C)Cc2ccccc2)Oc2ccc(NC(=O)Cc3ccccc3)cc2CC1=O	none
C[C@H]1CN([C@@H](C)CO)C(=O)c2cccc(NC(=O)NC3CCCCC3)c2O[C@H]1CN(C)S(=O)(=O)c1ccc(Cl)cc1	none
Cc1noc(C)c1S(=O)(=O)Nc1ccc2c(c1)CC(=O)N([C@H](C)CO)C[C@@H](C)[C@H](CN(C)Cc1ccc(Cl)c(Cl)c1)O2	T cruzi HTS 63
C[C@H](CO)N1C[C@H](C)[C@@H](CN(C)C(=O)Nc2ccccc2)Oc2c(NC(=O)Nc3cccc4ccccc34)cccc2C1=O	T cruzi HTS 68 (no result: A1 apoptosis 2)
C[C@H]1CN([C@@H](C)CO)C(=O)Cc2cc(NC(=O)Nc3ccc(C(F)(F)F)cc3)ccc2O[C@H]1CN(C)Cc1ccccc1	T cruzi HTS 70 (no result: A1 apoptosis 2)
C[C@@H]1CN([C@H](C)CO)C(=O)c2cc(NC(=O)Nc3ccc4c(c3)OCO4)ccc2O[C@@H]1CN(C)Cc1ccc(-c2ccccc2)cc1	T cruzi HTS 88
CCCN(C)C[C@@H]1Oc2ncc(-c3cc4ccccc4o3)cc2C(=O)N([C@H](C)CO)C[C@@H]1C	T cruzi HTS inconclusive (no result: INS-1E ATP HTS)
C[C@@H]1CCCCO[C@@H](CN(C)C(=O)c2ccccc2)[C@@H](C)CN([C@H](C)CO)C(=O)c2cc(NC(=O)Nc3ccc(C(F)(F)F)cc3)ccc2O1	T cruzi HTS 68
C[C@@H]1CCCCO[C@@H](CN(C)C(=O)Nc2ccc(C(F)(F)F)cc2)[C@H](C)CN([C@H](C)CO)C(=O)c2cc(NC(=O)Nc3cccc4ccccc34)ccc2O1	none (no result: INS-1E ATP HTS, T cruzi HTS)
Cc1ccc(S(=O)(=O)Nc2cccc3c2O[C@H](CN(C)Cc2ccc(-c4ccccc4)cc2)[C@@H](C)CN([C@@H](C)CO)C3=O)cc1	none
C[C@@H]1CN([C@H](C)CO)C(=O)c2cc(NS(=O)(=O)c3ccc(Cl)cc3)ccc2O[C@@H]1CN(C)Cc1ccc(Cl)c(Cl)c1	T cruzi HTS 85 (no result: A1 apoptosis 2)
C[C@@H]1CCCCO[C@@H](CN(C)C(=O)Nc2ccc(C(F)(F)F)cc2)[C@@H](C)CN([C@H](C)CO)C(=O)c2cc(NC(=O)NC3CCCCC3)ccc2O1	T cruzi HTS 76
C[C@H](CO)N1C[C@H](C)[C@@H](CN(C)CC2CC2)Oc2ccc(NC(=O)Nc3ccc(C(F)(F)F)cc3)cc2CC1=O	none (no result: INS-1E ATP HTS, T cruzi HTS)
